# High-throughput results deposited in PubChem BioAssay by several laboratories.
# MT stabilizer = stabilizes microtubules in HeLa cells; HeLa tubulin immunostaining HCS, 24 h; share of cells brighter than vehicle mean+2SD; % tubulin-high responders, % at 10 µM; 200,000 compounds, 0.83% hits; AID 2205;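 active means plate Z-score above 3 for both tubulin-high and condensed-nucleus cell shares, with cell loss under 80%, at 10 µM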;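 further: anti alpha tubulin signal scored within the nucleus-defined area of each cell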
# TLR4-MyD88 BLA = TLR4-MyD88 interaction inhibition in cells. O00206+Q99836. HeLa CL3-4 TLR4/MyD88 BLA complementation, FRET ratio. inhibition, % at 8.4 µM. 200,000 compounds, 0.18% hits. AID 861; in the data active means inhibition above about 25%;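 further: 0% = vehicle and 100% = reference inhibitor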
# TLR9-MyD88 block = TLR9-MyD88 interaction inhibition. AID 504734. inhibition, % at 4.98 µM. 340,000 compounds, 0.21% hits. Q9NR96+Q99836. CHO BLA complementation TLR9-MyD88, CCF4 FRET ratio;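 active means inhibition above the mean over all tested compounds plus 3 SD, cut at about 21% in these data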;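 further: 0% = DMSO only wells and 100% = clavulanate BLA inhibitor control wells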
# Target sequence (Q99836 whole entry, looked up): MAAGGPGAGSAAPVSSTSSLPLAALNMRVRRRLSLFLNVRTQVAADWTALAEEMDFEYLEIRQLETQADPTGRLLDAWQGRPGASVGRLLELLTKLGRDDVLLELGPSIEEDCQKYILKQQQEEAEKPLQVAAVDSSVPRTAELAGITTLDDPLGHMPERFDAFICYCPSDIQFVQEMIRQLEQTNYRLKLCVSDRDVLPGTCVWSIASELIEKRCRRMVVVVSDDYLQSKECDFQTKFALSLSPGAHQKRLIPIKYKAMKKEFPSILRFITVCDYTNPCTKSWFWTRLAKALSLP
# Target sequence (Q9NR96 whole entry, looked up): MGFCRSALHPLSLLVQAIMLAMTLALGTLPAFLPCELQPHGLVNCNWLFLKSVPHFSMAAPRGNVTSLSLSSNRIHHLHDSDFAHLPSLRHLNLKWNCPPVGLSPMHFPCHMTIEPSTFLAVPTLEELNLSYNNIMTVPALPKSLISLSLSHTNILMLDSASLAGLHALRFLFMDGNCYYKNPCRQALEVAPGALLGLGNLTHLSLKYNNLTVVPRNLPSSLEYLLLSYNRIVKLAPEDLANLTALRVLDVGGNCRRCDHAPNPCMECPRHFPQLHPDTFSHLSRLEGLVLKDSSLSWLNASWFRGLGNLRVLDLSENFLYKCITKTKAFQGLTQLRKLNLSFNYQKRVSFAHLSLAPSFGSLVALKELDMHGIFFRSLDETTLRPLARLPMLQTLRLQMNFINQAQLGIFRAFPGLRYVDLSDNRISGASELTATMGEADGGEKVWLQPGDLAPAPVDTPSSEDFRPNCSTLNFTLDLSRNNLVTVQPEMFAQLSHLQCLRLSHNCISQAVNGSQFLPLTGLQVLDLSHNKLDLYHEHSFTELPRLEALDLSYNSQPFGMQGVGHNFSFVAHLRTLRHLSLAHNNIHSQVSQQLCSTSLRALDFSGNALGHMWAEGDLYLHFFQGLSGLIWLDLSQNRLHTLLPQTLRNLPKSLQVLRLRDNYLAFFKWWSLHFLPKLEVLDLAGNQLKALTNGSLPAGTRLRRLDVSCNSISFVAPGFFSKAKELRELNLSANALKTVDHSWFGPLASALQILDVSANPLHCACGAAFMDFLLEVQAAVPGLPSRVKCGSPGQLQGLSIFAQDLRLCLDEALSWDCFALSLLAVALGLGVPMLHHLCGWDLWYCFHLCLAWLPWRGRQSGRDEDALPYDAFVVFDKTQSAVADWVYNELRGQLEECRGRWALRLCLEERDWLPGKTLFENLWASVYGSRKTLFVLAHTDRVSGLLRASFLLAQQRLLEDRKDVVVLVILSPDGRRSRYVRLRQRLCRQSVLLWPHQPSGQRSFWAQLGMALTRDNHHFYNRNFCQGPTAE
# Hsp70 activator = switches on Hsp70 transcription; HeLa Hsp70 promoter luciferase reporter, luminescence; scaled: vehicle 0, proteasome-inhibitor control 100%; activation, % at 10 µM; 200,000 compounds, 0.04% hits;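 active means activation above the mean across all tested compounds plus 3 SD, cutoff set per campaign, cut at about 5.5% in these data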;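 further: 100% = MG132 at 30 µM as the positive control and 0% = DMSO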
# NOD2-RIPK2 inh = NOD2-RIPK2 protein interaction inhibition; O43353; CHO BLA complementation NOD2-RIPK2, CCF4 ratio; inhibition, % at 4.98 µM; 360,000 compounds, 0.38% hits; AID 624267; in the data active means inhibition above about 21%;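 further: 0% = vehicle only and 100% = reference blocker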
# b-catenin transl = modulators of beta-catenin nuclear translocation | HeLa beta-catenin nuclear translocation, immunofluorescence imaging | nuclear translocation activity, % at 5 µM | 190,000 compounds, 0.3% hits | AID 1665;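 active means nuclear translocation activity above 50% at 5 µM, with a well cell count of 50 or more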;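 further: per-cell ratio of nuclear to cytoplasmic median beta-catenin stain intensity; plate controls were DMSO negative control for no effect and GSK-3 inhibitor IX positive control for full effect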
#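 Test system: human HeLa cell line; Doses: 5 µM primary, 0.02–20 µM confirmation; Incubation: 24 h compound exposure, 37°C; Detection: beta-catenin immunofluorescence imaging with DAPI; Read-out: beta-catenin nuclear/cytoplasmic ratio, % activation.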
# Active calls of the source: *; x = no result shown. Compounds with a hit are over-represented: about 1% of the library has one in this group of screens.
SMILES,MT stabilizer,TLR4-MyD88 BLA,TLR9-MyD88 block,Hsp70 activator,NOD2-RIPK2 inh,b-catenin transl
Brc1ccc2c(c1)C(c1cccnc1)=NNC(c1cccs1)=N2,18*,20,-10,0,0,18
Cn1c(SCC(=O)N(C2CCCCC2)C2CCCCC2)nnc1-c1cccs1,28*,-4,1,0,8,x
O=C(Nc1ccc(N2CCCCC2)cc1)c1ccc([N+](=O)[O-])o1,x,x,-5,x,5,x
COc1ccc(OC)c(C(=O)c2oc3ccccc3c2NC(C)=O)c1,17*,0,4,0,-7,-2
CC(C)NC(=O)c1nc2c(nnn2Cc2cccc(Cl)c2)c(=O)[nH]1,x,x,-8,x,8,x
CN(C(=O)CN1C(=O)NC(c2ccccc2)(c2ccccc2)C1=O)C1CCS(=O)(=O)C1 (stereo unspecified),x,x,-2,x,-8,x
CC(C)Oc1ccc(CN2CCC2(C)C(=O)Nc2ccc(Cl)c(Cl)c2)cc1 (stereo unspecified),x,x,x,x,3,x
CCOc1ccc(C2=Nn3c(nnc3-c3ccc(OC)cc3)SC2)cc1,40*,8,0,0,-1,106*
COc1cc(C2C(C#N)=C(N)Oc3cc(N)ccc32)cc(OC)c1OC (stereo unspecified),18*,4,-3,0,4,71*
O=C(Nc1ccccc1)N1CCC(c2nc(-c3ccc(S(=O)(=O)N4CCOCC4)cc3)no2)CC1,26*,-12,-13,0,-6,-2
COc1cccc2c(SCC(=O)N/N=C/c3ccccc3)cc(C)nc12,4,2,0,0,-1,8
COc1ccc(/C=N/NC(=O)c2cccc(O)c2)cc1Cn1nc(C)c([N+](=O)[O-])c1C,19*,12,1,0,-7,0
COc1ccc(NS(=O)(=O)c2cc(N/C(=N\S(=O)(=O)c3ccccc3)c3ccc(F)cc3)ccc2Cl)cc1,12*,-2,0,0,2,x
CCOc1ccc(NCc2nnc(SCC(=O)Nc3cc(C)on3)n2-c2ccc(OC)cc2)cc1,2,4,1,0,-5,-2
CCOC(=O)Cc1csc(-n2sc3ccccc3c2=O)n1,3,13,-3,0,16,x
COc1ccc2oc(=Nc3cccc(F)c3)c(C(N)=O)cc2c1,9,2,5,0,-6,61*
CCOc1ccc(C(=O)c2cc([N+](=O)[O-])ccc2N2CCOCC2)cc1,15*,3,4,0,17,37
O=[N+]([O-])/C=C/c1c(OCc2ccccc2)ccc2ccccc12,3,13,27*,1,82*,-2
Cc1ccc(NC(=S)N/N=C/c2c(Cl)cccc2Cl)c(C)c1,13*,15,-27,0,16,99*
Cc1ccc(-c2nc(NC(=O)c3nn(C)cc3[N+](=O)[O-])sc2C)cc1,55,19,0,1,1,1
COc1ccc(-c2n[nH]c(C(F)(F)F)c2-c2cc3ccccc3o2)c(O)c1,30*,-2,4,0,2,94*
C=CCn1c(C)nnc1SCC(=O)Nc1nccs1,x,x,1,x,0,x
O=C(CSc1ccc(F)cc1)NC(=O)c1ccccc1,x,x,-9,x,-5,x
O=C(Nc1ccc(OC(F)F)cc1)c1ccccn1,3,5,4,0,-5,0
CN(C)c1ccc(/C=N/NC(=O)COc2ccccc2)cc1,9,-7,1,0,2,-1
SMILES,MT stabilizer,TLR4-MyD88 BLA,TLR9-MyD88 block,Hsp70 activator,NOD2-RIPK2 inh,b-catenin transl
O=C(C1c2ccccc2Oc2ccccc21)N1CCN(c2ccc(Cl)cc2)CC1,33*,0,3,0,-1,x
O=C(/C=C/c1ccccc1F)c1cccc([N+](=O)[O-])c1,2,13,5,0,0,x
COc1ccccc1C(=O)N1c2ccccc2Sc2ccccc21,11*,-7,-9,0,6,14
O=S(=O)(c1cc(-c2nnc(-c3ccc(Br)cc3)o2)ccc1Br)N1CCCCCC1,43*,-19,-17,0,-11,-2
COCCCn1c(=O)c2sccc2n2c(CCCC(=O)N(C)Cc3ccco3)nnc12,x,x,2,x,-4,x
O=C(c1ccccc1)C1OC1C(=O)c1ccccc1 (stereo unspecified),x,x,-1,x,-5,x
CCCC1CCc2c(sc(NC(=O)OCC)c2C#N)C1 (stereo unspecified),52*,4,-13,0,-8,0
CCOc1cc(N2CCOCC2)c(OCC)cc1NC(=O)c1cc(S(=O)(=O)N2CCOCC2)ccc1Cl,x,x,-2,x,-11,x
CC(C)NC(=O)c1sc2nc(-c3cccs3)cc(-c3cccs3)c2c1N,2,5,x,-1,x,-3
O=C(NC1CC1)c1cccc(Nc2ccc(-c3ccc4c(c3)OCCO4)nn2)c1,4,-3,5,0,-16,x
CCN(CC)S(=O)(=O)c1ccc(Cl)c(NC(=O)COC(=O)c2cccn2C)c1,18*,11,-5,0,-6,-1
O=c1c2c3c(sc2nc(NCCO)n1CCc1ccccc1)CCCCC3,19*,-3,0,0,-7,32
COc1ccc(C(=O)Nc2ncc3c(n2)CC(C)CC3=O)cc1 (stereo unspecified),1,3,6,0,-19,1
Cc1cc(Nc2nc3ccccc3nc2Cl)n(-c2ccccc2)n1,12*,1,11,0,-1,x
O=C(/C=C/c1ccco1)NC(=S)Nc1cccc(-c2nc3ccccc3o2)c1,28*,-8,-2,0,-2,54*
Cc1ccc(S(=O)(=O)N/N=C\c2ccccc2OCc2ccccc2)cc1,25*,-3,-4,1,-9,x
c1ccc(CNc2ncnc3c2cnn3-c2ccccc2)cc1,54*,8,10,0,10,12
COc1ccc(-c2nn3c(-c4cccc(C)c4)nnc3s2)cc1OC,33*,5,0,0,-3,x
CCc1cccc(CC)c1N1C(=O)COCC1=O,x,x,-7,x,-2,x
CO/N=C\CC(=O)Nc1ccc(F)cc1,3,-6,7,0,2,-3
CCCC(C(=O)Nc1cccc(S(=O)(=O)N2CCCC2)c1)c1ccccc1 (stereo unspecified),x,x,7,x,-5,x
CN(C)c1ccc(C2C=C(c3ccc(Cl)cc3OC(F)F)Nc3ncnn32)cc1 (stereo unspecified),x,x,6,x,2,1
NC(CCc1ccccc1)c1csc(Nc2ccccn2)n1 (stereo unspecified),x,x,x,x,4,x
O=C(Nc1cccc(Cl)c1N1CCCCC1)c1ccc2c(c1)OCCO2,3,12,-8,1,5,x
CCN(CC(=O)NCc1cccs1)C(=O)CCC(=O)c1ccc(C)cc1,x,x,8,x,9,x
